Experiment [1] concerns MDA-MB-435. Put plainly: Induction of apoptosis in human MDA-MB-435 cells assessed as nuclear fragmentation at 0.25 to 1 uM by DAPI staining-based fluorscence microscopy. The class given is functional, cell-based. The procedure, abridged: (§1)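 Treated MDA-MB-435 cells washed in ice-cold PBS, fixed 20 min in 4% paraformaldehyde, stained 30 min at 37 °C with DAPI (50 µg/mL) containing 100 µg/mL RNase A. After PBS washes, examined by fluorescence microscopy (excitation 340 nm, emission 488 nm).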

The subject of experiment [2] is MDA-MB-435. Description: Induction of apoptosis in human MDA-MB-435 cells assessed as PARP cleavage after 12 to 24 hrs by Western blotting analysis. The class given is functional, cell-based. In short, it runs like this:
(§2)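 Treated MDA-MB-435 cells lysed in ice-cold Tris-HCl pH 7.4 buffer with Triton, phosphatase and protease inhibitors. Lysates clarified, boiled in SDS loading buffer, run on 8-12% SDS-PAGE and blotted. Membranes blocked in 5% skim milk, probed with primary antibodies, then peroxidase secondaries with ECL detection. β-actin as loading control.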
A general note: Immunoblotting shows a protein as a band on a membrane.

For experiment [3], the species on record is Bos taurus. Description: Inhibition of calf thymus DNA topoisomerase 1-mediated relaxation of supercoiled pBR322 DNA at 10 to 100 uM after 30 mins by Agarose gel electrophoresis. The procedure, abridged:
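Relaxation assay with 0.5 µg supercoiled pBR322 and 1 unit calf thymus Topo I, 20 µL. Buffer: 10 mM Tris–HCl pH 7.9, 150 mM NaCl, 0.1% BSA, 1 mM spermidine, 5% glycerol. Incubated 37 °C for 30 min; stopped with sarcosyl stop solution. 1% agarose gel, 5 V/cm, 2 h, TAE; ethidium bromide stain (0.5 µg/mL), UV. DMSO stocks. At least duplicate.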

In experiment [4] the test system is MDA-MB-435. Description: Cell cycle arrest in human MDA-MB-435 cells assessed as increase in CDC2 expression at 0.25 to 1 uM after 12 to 24 hrs by Western blotting analysis. The class given is functional, cell-based. The procedure, abridged:
as §2

The test system of experiment [5] is MDA-MB-435. Put plainly: Cell cycle arrest in human MDA-MB-435 cells assessed as accumulation at G1 phase at 0.25 uM after 24 hrs by propidium iodide staining-based flow cytometry (reference value: 28.06%). The class given is functional. In general terms: In flow cytometry, cells or beads pass a laser one at a time.
Experiment [6] has as its system MDA-MB-435. Put plainly: Induction of human apoptosis in MDA-MB-435 cells assessed as upregulation of Bak protein expression at 0.25 to 1 uM after 12 hrs by Western blotting analysis. The format is functional, cell-based. In short, it runs like this: as §2
The test system of experiment [7] is MDA-MB-435. Put plainly: Induction of apoptosis in human MDA-MB-435 cells assessed as early apoptotic cells at 1 uM after 24 hrs by annexin-V FITC/propidium iodide staining-based flow cytometry (reference value: 0.61 +/- 0.24%). The class given is functional. The procedure, abridged: (§3)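 MDA-MB-435 cells treated 24 h, stained with annexin V-FITC/PI per kit instructions, analysed by flow cytometry. Quadrant statistics: lower right taken as apoptotic, upper right as necrotic or post-apoptotic necrotic. Representative of three similar experiments.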

Experiment [8] relates to MDA-MB-435. Description: Cell cycle arrest in human MDA-MB-435 cells assessed as accumulation at S phase at 0.5 uM after 24 hrs by propidium iodide staining-based flow cytometry (reference value: 57.11%). The format is functional.
The species entered for experiment [9] is Bos taurus. Put plainly: Induction of calf thymus DNA topoisomerase 1 poisoning activity using pBR322 as substrate assessed as appearance of nicked open circular DNA at 100 uM after 30 mins by Agarose gel electrophoresis. The procedure, abridged: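 Calf thymus Topo I (1 unit) with 0.5 µg pBR322 in relaxation buffer (10 mM Tris-HCl pH 7.9, 150 mM NaCl, 0.1% BSA, 1 mM spermidine, 5% glycerol), 37 °C for 30 min. Stopped with 10% SDS, digested with proteinase K (50 µg/mL) 20 min, run on ethidium bromide-containing 1% agarose gel, 5 V/cm, 2 h. Nicked open circular and linear DNA positions scored; at least duplicate.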

In experiment [10] the test system is MDA-MB-435. Put plainly: Cell cycle arrest in human MDA-MB-435 cells assessed as accumulation at sub-G1 phase at 1 uM after 24 hrs by propidium iodide staining-based flow cytometry (reference value: 0.79%). The format is functional.
In experiment [11] the test system is MDA-MB-435. Put plainly: Induction of apoptosis in human MDA-MB-435 cells assessed as early apoptotic cells at 0.5 uM after 24 hrs by annexin-V FITC/propidium iodide staining-based flow cytometry (reference value: 0.61 +/- 0.24%). The format is functional. The procedure, abridged:
as §3

The subject of experiment [12] is MDA-MB-435. Put plainly: Cell cycle arrest in human MDA-MB-435 cells assessed as accumulation at sub-G1 phase at 0.5 uM after 24 hrs by propidium iodide staining-based flow cytometry (reference value: 0.79%). The class given is functional.
The test system of a further experiment is A549. Put plainly: Cytotoxicity against human A549 cells assessed as growth inhibition after 72 hrs by MTT assay. The class given is functional, cell-based. The procedure, abridged:
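MTT assay: cells treated in triplicate with a range of concentrations for 72 h at 37 °C, 5% CO2. Medium replaced, MTT (5 mg/mL) added for 4 h, then SDS/isobutanol/HCl solubiliser overnight. Absorbance read at 590 nm. Inhibition calculated against control and blank wells; IC50 is concentration giving 50% growth inhibition; three independent experiments.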
Background: Tetrazolium assays rely on reduction of a dye to a coloured formazan, in cell work by metabolically active cells.

Experiment [13] has as its system MDA-MB-435. Put plainly: Induction of apoptosis in human MDA-MB-435 cells assessed as viable cells at 1 uM after 24 hrs by annexin-V FITC/propidium iodide staining-based flow cytometry (reference value: 98.62 +/- 0.25%). To be noted: MDA-MB-435, 24 h, read-out: Activity. The format is functional. In short, it runs like this:
as §3

The subject of experiment [14] is MDA-MB-435. Description: Induction of apoptosis in human MDA-MB-435 cells assessed as downregulation of Bcl-2 protein expression at 0.25 to 1 uM after 12 hrs by Western blotting analysis. The class given is functional, cell-based. The procedure, abridged: as §2
The test system of experiment [15] is MDA-MB-435. Description: Induction of apoptosis in human MDA-MB-435 cells assessed as early apoptotic cells at 2 uM after 24 hrs by annexin-V FITC/propidium iodide staining-based flow cytometry (reference value: 0.61 +/- 0.24%). The format is functional. The procedure, abridged: as §3
The test system of experiment [16] is MDA-MB-435. Description: Cell cycle arrest in human MDA-MB-435 cells assessed as accumulation at sub-G1 phase at 0.25 to 1 uM by propidium iodide staining-based flow cytometry. The class given is functional. Particulars: TDE = time-dependent effect, in the assay text read “G2/M phase” for “sub-G1 phase”. The procedure, abridged: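 PI-stained DNA content of treated MDA-MB-435 cells read by flow cytometry. Sub-G1 population taken as apoptotic cellular fragments; three independent experiments.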

In experiment [17] the test system is MDA-MB-435. Put plainly: Induction of apoptosis in human MDA-MB-435 cells assessed as dead cells at 0.5 uM after 24 hrs by annexin-V FITC/propidium iodide staining-based flow cytometry (reference value: 0.61 +/- 0.24%). The class given is functional.
Experiment [18] has as its system MDA-MB-435. Put plainly: Induction of DNA damage in human MDA-MB-435 cells assessed as phosphorylation of H2AX at Ser139 at 0.5 uM after 12 hrs by Western blotting analysis. The format is functional, cell-based. In short, it runs like this: as §2
In experiment [19] the test system is MDA-MB-435. Put plainly: Induction of apoptosis in human MDA-MB-435 cells at 0.25 to 1 uM after 24 hrs by annexin-V FITC/propidium iodide staining-based flow cytometry in presence of N-acetylcysteine. The class given is functional, cell-based.
Experiment [20] has as its system MDA-MB-435. Put plainly: Induction of apoptosis in human MDA-MB-435 cells assessed as morphological changes at 0.25 to 1 uM by DAPI staining-based fluorescence microscopy. The format is functional, cell-based. In short, it runs like this:
as §1

For experiment [21], the system named is MDA-MB-435. Put plainly: Induction of apoptosis in human MDA-MB-435 cells assessed as chromatin condensation at 0.25 to 1 uM by DAPI staining-based fluorscence microscopy. The class given is functional, cell-based. In short, it runs like this:
as §1

Experiment [22] concerns MDA-MB-435. Description: Induction of apoptosis in human MDA-MB-435 cells assessed as increase in cleaved-caspase 3 expression after 12 to 24 hrs by Western blotting analysis. The format is functional, cell-based. In short, it runs like this: as §2

These results are taken from ChEMBL document CHEMBL2424614, “A novel p-terphenyl derivative inducing cell-cycle arrest and apoptosis in MDA-MB-435 cells through topoisomerase inhibition” (Eur J Med Chem, 2013).

Active and inactive are the calls of the source. No cut-off for these calls is given here.

On to `Oc1ccc(-c2ccc(-c3ccc(O)c(O)c3)cc2)cc1`, for which the outcome with MDA-MB-435 [1], in the experiment on MDA-MB-435 [4], in the experiment on MDA-MB-435 [6], in the experiment on MDA-MB-435 [14], in the experiment on MDA-MB-435 [19] and in the experiment with MDA-MB-435 [20] was Active. The outcome with MDA-MB-435 [21] was Active. Also, the Activity result is “Dose-dependent effect” in the experiment with MDA-MB-435 [2]; 34.91% in the experiment with MDA-MB-435 [5]; 13.33% with MDA-MB-435 [7]; 26.38% in the experiment on MDA-MB-435 [8]; 10.5% with MDA-MB-435 [10]; 8.01% in the experiment on MDA-MB-435 [11]. The Activity in the experiment on MDA-MB-435 [12] was 4.53%; in the experiment on MDA-MB-435 [15], 12.87%; in the experiment on MDA-MB-435 [16], “tde”; in the experiment on MDA-MB-435 [17], 1.27%; with MDA-MB-435 [22], “Dose-dependent effect”. The inhibition result in the experiment filed under Bos taurus [3] was “Active”. Also, the outcome in the experiment listed under Bos taurus [9] and in the experiment with MDA-MB-435 [18] was inactive. The “growth inhibition (GI)” value in the experiment on A549 was “Active”. Also, the viability at 1 µM with MDA-MB-435 [13] was 76.3%.
